Source: ChEMBL document CHEMBL4354846, “1,3-Dipolar Cycloaddition, HPLC Enantioseparation, and Docking Studies of Saccharin/Isoxazole and Saccharin/Isoxazoline Derivatives as Selective Carbonic Anhydrase IX and XII Inhibitors” (J Med Chem, 2020)
The source made the active and inactive calls. The rule behind the calls is not given here.

Columns and labels:
[1] = target: Carbonic anhydrase 2 (Homo sapiens, UniProt P00918); test: Inhibition of recombinant human carbonic anhydrase 2 incubated for 15 mins prior to testing measured for 10 to 100 secs by phenol red-based stopped-flow CO2 hydration assay
[2] = target: Carbonic anhydrase 1 (Homo sapiens, UniProt P00915); test: Inhibition of recombinant human carbonic anhydrase 1 incubated for 15 mins prior to testing measured for 10 to 100 secs by phenol red-based stopped-flow CO2 hydration assay
Carbonic anhydrase 1, sequence (P00915 whole entry): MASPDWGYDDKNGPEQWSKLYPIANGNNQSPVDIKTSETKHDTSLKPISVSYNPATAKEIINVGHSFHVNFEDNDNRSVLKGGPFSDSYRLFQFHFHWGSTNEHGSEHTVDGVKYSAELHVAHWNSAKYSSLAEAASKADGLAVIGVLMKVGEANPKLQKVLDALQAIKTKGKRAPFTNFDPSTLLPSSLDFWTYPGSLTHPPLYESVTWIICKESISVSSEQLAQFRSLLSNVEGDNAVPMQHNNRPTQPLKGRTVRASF

[3] = target: Carbonic anhydrase 9 (Homo sapiens, UniProt Q16790); test: Inhibition of recombinant human carbonic anhydrase 9 incubated for 15 mins prior to testing measured for 10 to 100 secs by phenol red-based stopped-flow CO2 hydration assay
[4] = test system: MCF7; test: Cytotoxicity against human MCF7 cells assessed as reduction in cell viability measured after 72 hrs under hypoxic condition by MTT assay; format: functional, cell-based; settings: MCF7, 72 h
Outline: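 MCF7 given CoCl2 100 μM for 48 h to induce hypoxia, then doxorubicin alone at 0.05–200 μM for 72 h. Viability read by MTT: 0.5 mg/mL for 5 h at 37 °C, formazan dissolved in DMSO, absorbance at 570 nm, cell-free wells as background.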

[5] = target: Carbonic anhydrase 12 (Homo sapiens, UniProt O43570); test: Inhibition of recombinant human carbonic anhydrase 12 incubated for 15 mins prior to testing measured for 10 to 100 secs by phenol red-based stopped-flow CO2 hydration assay
Carbonic anhydrase 12, sequence (O43570 whole entry): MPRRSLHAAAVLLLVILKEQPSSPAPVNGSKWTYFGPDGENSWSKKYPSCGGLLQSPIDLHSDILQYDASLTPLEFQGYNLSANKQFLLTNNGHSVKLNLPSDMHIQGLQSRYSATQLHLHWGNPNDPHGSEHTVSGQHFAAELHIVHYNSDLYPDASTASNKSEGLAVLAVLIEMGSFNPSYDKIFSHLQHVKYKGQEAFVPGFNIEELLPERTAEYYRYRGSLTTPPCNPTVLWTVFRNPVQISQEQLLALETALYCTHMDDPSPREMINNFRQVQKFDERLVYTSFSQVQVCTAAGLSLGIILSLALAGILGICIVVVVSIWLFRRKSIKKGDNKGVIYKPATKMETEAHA

[6] = Cytotoxicity against HGF cells assessed as reduction in LDH release at 0.05 to 200 uM measured up to 72 hrs by CytoTox 96 nonradioactive cytotoxicity assay; format: cell-based; settings: human
Outline: (§1)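 Primary human gingival fibroblasts from healthy donors, in DMEM with 10% FBS at 37 °C, 5% CO2. Treated 24 h after seeding with 0.05–200 μM compound (DMSO final 0.2%). Supernatants collected at 24, 48 and 72 h and spun 450 g for 4 min. LDH measured by a 30-min coupled tetrazolium reaction read at 490 nm, with 690 nm as background. Given as % of lysed-cell positive control.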

[7] = test system: MCF7; test: Chemosensitization activity in human MCF7 cells assessed as reduction in cell viability at 0.05 to 200 uM measured after 72 hrs in presence of doxorubicin under hypoxic condition by MTT assay; format: functional, cell-based
Outline: (§2)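 MCF7 in DMEM high glucose with 10% FBS, 37 °C, 5% CO2. Seeded 10000/well for 24 h, then CoCl2 100 μM for 48 h (hypoxia). Treated 72 h with compound 0.05–200 μM plus doxorubicin 2.5 μM, DMSO final 0.2%. MTT 0.5 mg/mL for 5 h at 37 °C, formazan dissolved in DMSO, read at 570 nm. Normalized to DMSO+CoCl2+doxorubicin control. Three experiments; one-way ANOVA with Tukey.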

[8] = test system: MCF7; test: Chemosensitization activity in human MCF7 cells assessed as induction of morphological changes by measuring cell detachment at 100 to 200 uM measured after 72 hrs in presence of doxorubicin under hypoxic condition by phase contrast light microscopic analysis; format: functional, cell-based
Outline: (§3)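 MCF7 seeded 10000/well, grown 24 h, then medium with CoCl2 100 μM for 48 h to induce hypoxia. Cells then given compound (0.05–200 μM, DMSO final 0.2%) with doxorubicin 2.5 μM for 72 h. Imaged by phase contrast light microscopy (×20) for cell shape and detachment, before the MTT step.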

[9] = test system: MCF7; test: Chemosensitization activity in human MCF7 cells assessed as induction of morphological changes by measuring rounded cells at 100 to 200 uM measured after 72 hrs in presence of doxorubicin under hypoxic condition by phase contrast light microscopic analysis; format: functional, cell-based; outline: as §3
[10] = Cytotoxicity against HGF cells assessed as reduction in cell viability at 0.05 to 200 uM measured up to 72 hrs by MTT assay; format: cell-based; settings: human
Outline: (§4)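 Gingival fibroblasts seeded and treated as for LDH: 0.05–200 μM compound, DMSO final 0.2%, read at 24, 48 and 72 h. MTT 0.5 mg/mL for 5 h at 37 °C, formazan dissolved in DMSO, read at 570 nm. Viability normalized to 0.2% DMSO control. One-way ANOVA with Tukey tests.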

[11] = Cytotoxicity against HGF cells assessed as reduction in cell viability at 0.05 to 50 uM measured after 24 to 48 hrs by MTT assay; format: cell-based; settings: human, 50 to 200 µM; in the assay text read “50 to 200 uM” for “0.05 to 50 uM”; outline: as §4
[12] = Cytotoxicity against HGF cells assessed as reduction in LDH release at 0.05 to 200 uM measured after 24 hrs by CytoTox 96 nonradioactive cytotoxicity assay; format: cell-based; settings: human; outline: as §1
[13] = Cytotoxicity against HGF cells assessed as reduction in LDH release at 0.05 to 200 uM measured after 48 to 72 hrs by CytoTox 96 nonradioactive cytotoxicity assay; format: cell-based; settings: human; outline: as §1
[14] = Cytotoxicity against HGF cells assessed as reduction in cell viability at 0.05 to 5 uM measured after 72 hrs by MTT assay; format: cell-based; settings: human; outline: as §4
[15] = Cytotoxicity against HGF cells assessed as reduction in cell viability at 100 to 200 uM measured after 72 hrs by MTT assay; format: cell-based; settings: human; outline: as §4
[16] = test system: MCF7; test: Chemosensitization activity in human MCF7 cells assessed as reduction in cell viability at 100 to 200 uM measured after 72 hrs in presence of doxorubicin under hypoxic condition by MTT assay; format: functional, cell-based; outline: as §2
[17] = Cytotoxicity against HGF cells assessed as cell viability at 100 to 200 uM measured after 24 to 48 hrs by MTT assay relative to control; format: cell-based; settings: human, read-out: Activity; outline: as §4

| Compound | Ki [1] | Ki [2] | Ki [3] | further results |
| --- | --- | --- | --- | --- |
| COc1cccc(-c2cc(CN3C(=O)c4ccccc4S3(=O)=O)on2)c1 | > 10000 nM | > 10000 nM | 247 nM | – |
| COc1cccc(C2=NOC(CN3C(=O)c4ccccc4S3(=O)=O)C2)c1 (configuration not stated) | > 10000 nM | > 10000 nM | > 10000 nM | – |
| O=C1c2ccccc2S(=O)(=O)N1Cc1cc(-c2ccccc2)no1 | > 10000 nM | > 10000 nM | 50.9 nM | – |
| O=C1c2ccccc2S(=O)(=O)N1C[C@H]1CC(c2cccs2)=NO1 | > 10000 nM | 358 nM | 26.4 nM | – |
| COc1cccc2c1C(=O)c1c(O)c3c(c(O)c1C2=O)C[C@@](O)(C(=O)CO)C[C@@H]3O[C@H]1C[C@H](N)[C@H](O)[C@H](C)O1 [DOXORUBICIN] | – | – | – | IC50 [4]: 5000 to 50000 nM |
| O=C1c2ccccc2S(=O)(=O)N1CC1CC(c2cccc([N+](=O)[O-])c2)=NO1 (configuration not stated) | > 10000 nM | > 10000 nM | 103 nM | – |
| O=C1c2ccccc2S(=O)(=O)N1C[C@@H]1CC(c2ccccc2)=NO1 | > 10000 nM | > 10000 nM | 29.3 nM | Ki [5]: 36.5 nM |
| O=C1c2ccccc2S(=O)(=O)N1Cc1cc(-c2cccnc2)no1 | > 10000 nM | > 10000 nM | 86.2 nM | – |
| O=C1c2ccccc2S(=O)(=O)N1C[C@H]1CC(c2ccccc2)=NO1 | > 10000 nM | > 10000 nM | 30 nM | Ki [5]: 48.9 nM |
| O=C1c2ccccc2S(=O)(=O)N1Cc1cc(-c2ccc([N+](=O)[O-])cc2)no1 | > 10000 nM | > 10000 nM | – | Activity [6]: Non-Toxic; Activity [7]: inactive; Activity [8]: Active; Activity [9]: Active; Activity [10]: Non-Toxic |
| COc1ccccc1-c1cc(CN2C(=O)c3ccccc3S2(=O)=O)on1 | > 10000 nM | > 10000 nM | > 10000 nM | – |
| O=C1c2ccccc2S(=O)(=O)N1Cc1cc(-c2cccs2)no1 | > 10000 nM | > 10000 nM | 7.5 nM | – |
| O=C1c2ccccc2S(=O)(=O)N1CC1CC(c2ccc([N+](=O)[O-])cc2)=NO1 (configuration not stated) | > 10000 nM | > 10000 nM | 235 nM | – |
| O=C1c2ccccc2S(=O)(=O)N1CC1CC(c2cccnc2)=NO1 (configuration not stated) | > 10000 nM | > 10000 nM | 274 nM | – |
| O=C1c2ccccc2S(=O)(=O)N1C[C@@H]1CC(c2cccs2)=NO1 | 13.1 nM | 365 nM | 2.4 nM | – |
| COc1ccccc1C1=NOC(CN2C(=O)c3ccccc3S2(=O)=O)C1 (configuration not stated) | > 10000 nM | > 10000 nM | > 10000 nM | Ki [5]: 9.4 nM |
| O=C1c2ccccc2S(=O)(=O)N1Cc1cc(-c2cccc([N+](=O)[O-])c2)no1 | > 10000 nM | > 10000 nM | 230 nM | – |
| O=C1c2ccccc2S(=O)(=O)N1CC1CC(c2ccccn2)=NO1 (configuration not stated) | > 10000 nM | > 10000 nM | 258 nM | – |
| COc1ccc(C2=NOC(CN3C(=O)c4ccccc4S3(=O)=O)C2)cc1 (configuration not stated) | – | > 10000 nM | 139 nM | Ki [5]: 8.1 nM |
| COc1ccc(-c2cc(CN3C(=O)c4ccccc4S3(=O)=O)on2)cc1 | > 10000 nM | > 10000 nM | 22.1 nM | Activity [11]: Toxic; Activity [12]: Toxic; Activity [13]: Non-Toxic; Activity [14]: Non-Toxic; Activity [8]: Active; Activity [9]: Active; Activity [15]: Toxic; Activity [16]: Active; viability at up to 200 µM [17]: < 50% |
| O=C1c2ccccc2S(=O)(=O)N1Cc1cc(-c2ccccn2)no1 | > 10000 nM | > 10000 nM | 245 nM | – |
